ChEMBL document CHEMBL2062469, “1-(2-Mercaptobenzenesulfonyl)-3-hydroxyguanidines--novel potent antiproliferatives, synthesis and in vitro biological activity” (2012)

What was measured:
Assay type in all cases: functional
[1] = tested on: CCRF-CEM; assay: Cytostatic activity against human CCRF-CEM cells
Summary of the method: (§1)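 NCI-60 human tumor cell line screen run by the US National Cancer Institute under the NIH Developmental Therapeutics Program protocol. A single-dose prescreen at 10 µM came first. Selected compounds then went into the 5-dose assay. Cytostatic activity is reported as GI50 (µM).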

[2] = tested on: K562; assay: Cytostatic activity against human K562 cells; summary of the method: as §1
[3] = tested on: MOLT-4; assay: Cytostatic activity against human MOLT4 cells; summary of the method: as §1
[4] = Cytostatic activity against human […] cells; summary of the method: as §1
[5] = tested on: SR; assay: Cytostatic activity against human SR cells
Summary of the method: (§2)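 Human tumour cell lines from the NCI-60 panel, tested at the US National Cancer Institute under the NIH Developmental Therapeutics Program protocol. A single-dose prescreen at 10 µM came first. Selected compounds then went to a 5-dose assay, which gave GI50 and TGI values in µM.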

[6] = tested on: EKVX; assay: Cytostatic activity against human EKVX cells; summary of the method: as §1
[7] = tested on: HOP-62; assay: Cytostatic activity against human HOP62 cells; summary of the method: as §1
[8] = tested on: HOP-92; assay: Cytostatic activity against human HOP92 cells; summary of the method: as §1
[9] = tested on: NCI-H226; assay: Cytostatic activity against human NCI-H226 cells; summary of the method: as §1
[10] = tested on: NCI-H23; assay: Cytostatic activity against human NCI-H23 cells; summary of the method: as §1
[11] = tested on: NCI-H322M; assay: Cytostatic activity against human NCI-H322M cells; summary of the method: as §1
[12] = tested on: NCI-H460; assay: Cytostatic activity against human NCI-H460 cells; summary of the method: as §1
[13] = tested on: NCI-H522; assay: Cytostatic activity against human NCI-H522 cells; summary of the method: as §1
[14] = tested on: COLO 205; assay: Cytostatic activity against human COLO205 cells; summary of the method: as §1
[15] = tested on: HCC 2998; assay: Cytostatic activity against human HCC2998 cells; summary of the method: as §1
[16] = tested on: HCT-116; assay: Cytostatic activity against human HCT116 cells; summary of the method: as §1
[17] = tested on: HCT-15; assay: Cytostatic activity against human HCT15 cells; summary of the method: as §1
[18] = tested on: HT-29; assay: Cytostatic activity against human HT-29 cells; summary of the method: as §1
[19] = tested on: KM12; assay: Cytostatic activity against human KM12 cells; summary of the method: as §1
[20] = tested on: SW-620; assay: Cytostatic activity against human SW620 cells; summary of the method: as §2
[21] = tested on: SF-268; assay: Cytostatic activity against human SF268 cells; summary of the method: as §1
[22] = tested on: SF-295; assay: Cytostatic activity against human SF295 cells; summary of the method: as §1
[23] = tested on: SF-539; assay: Cytostatic activity against human SF539 cells; summary of the method: as §1
[24] = tested on: SNB-19; assay: Cytostatic activity against human SNB19 cells; summary of the method: as §1
[25] = tested on: SNB-75; assay: Cytostatic activity against human SNB75 cells; summary of the method: as §2
[26] = tested on: U-251; assay: Cytostatic activity against human U251 cells; summary of the method: as §2
[27] = tested on: LOX IMVI; assay: Cytostatic activity against human LOXIMVI cells; summary of the method: as §1
[28] = tested on: Malme-3M; assay: Cytostatic activity against human MALME-3M cells; summary of the method: as §1
[29] = tested on: M14; assay: Cytostatic activity against human M14 cells; summary of the method: as §1
[30] = tested on: MDA-MB-435; assay: Cytostatic activity against human MDA-MB-435 cells; summary of the method: as §1
[31] = tested on: SK-MEL-2; assay: Cytostatic activity against human SK-MEL-2 cells; summary of the method: as §1
[32] = tested on: SK-MEL-28; assay: Cytostatic activity against human SK-MEL-28 cells; summary of the method: as §1
[33] = tested on: SK-MEL-5; assay: Cytostatic activity against human SK-MEL-5 cells; summary of the method: as §1
[34] = tested on: UACC-257; assay: Cytostatic activity against human UACC257 cells; summary of the method: as §2
[35] = tested on: UACC-62; assay: Cytostatic activity against human UACC62 cells; summary of the method: as §2
[36] = tested on: IGROV-1; assay: Cytostatic activity against human IGROV1 cells; summary of the method: as §1
[37] = tested on: OVCAR-3; assay: Cytostatic activity against human OVCAR3 cells; summary of the method: as §1
[38] = tested on: OVCAR-4; assay: Cytostatic activity against human OVCAR4 cells; summary of the method: as §1
[39] = tested on: OVCAR-5; assay: Cytostatic activity against human OVCAR5 cells; summary of the method: as §1
[40] = tested on: OVCAR-8; assay: Cytostatic activity against human OVCAR8 cells; summary of the method: as §1
[41] = tested on: NCI/ADR-RES; assay: Cytostatic activity against human NCI-ADR-RES cells; summary of the method: as §1
[42] = tested on: SK-OV-3; assay: Cytostatic activity against human SKOV3 cells; summary of the method: as §1
[43] = tested on: 786-0; assay: Cytostatic activity against human 786-0 cells; summary of the method: as §1
[44] = tested on: A498; assay: Cytostatic activity against human A498 cells; summary of the method: as §1
[45] = tested on: ACHN; assay: Cytostatic activity against human ACHN cells; summary of the method: as §1
[46] = tested on: CAKI-1; assay: Cytostatic activity against human Caki1 cells; summary of the method: as §1
[47] = tested on: RXF 393; assay: Cytostatic activity against human RXF393 cells; summary of the method: as §1
[48] = tested on: SN12C; assay: Cytostatic activity against human SN12C cells; summary of the method: as §1
[49] = tested on: UO-31; assay: Cytostatic activity against human UO31 cells; summary of the method: as §2
[50] = tested on: PC-3; assay: Cytostatic activity against human PC3 cells; summary of the method: as §1
[51] = tested on: DU-145; assay: Cytostatic activity against human DU145 cells; summary of the method: as §1
[52] = tested on: MCF7; assay: Cytostatic activity against human MCF7 cells; summary of the method: as §1
[53] = tested on: MDA-MB-231; assay: Cytostatic activity against human MDA-MB-231/ATCC cells; summary of the method: as §1
[54] = tested on: Hs-578T; assay: Cytostatic activity against human Hs 578T cells; summary of the method: as §1
[55] = tested on: BT-549; assay: Cytostatic activity against human BT549 cells; summary of the method: as §1
[56] = tested on: T47D; assay: Cytostatic activity against human T47D cells; summary of the method: as §2
[57] = tested on: MDA-MB-468; assay: Cytostatic activity against human MDA-MB-468 cells; summary of the method: as §1

GI50 [1]: 1910 nM
GI50 [2]: 1870 nM
GI50 [3]: 1450 nM
GI50 [9]: 2230 nM
GI50 [10]: 1860 nM
GI50 [11]: 3.48 µM
GI50 [12]: 1940 nM
GI50 [13]: 1320 nM
GI50 [14]: 1860 nM
GI50 [15]: 2010 nM
GI50 [16]: 1670 nM
GI50 [17]: 1790 nM
GI50 [18]: 1900 nM
GI50 [20]: 1680 nM
GI50 [26]: 1360 nM
GI50 [30]: 1510 nM
GI50 [31]: 1960 nM
GI50 [32]: 1710 nM
GI50 [33]: 1480 nM
GI50 [37]: 1690 nM
GI50 [38]: 1600 nM
GI50 [39]: 2070 nM
GI50 [40]: 1720 nM
GI50 [42]: 2200 nM
GI50 [43]: 2750 nM
GI50 [45]: 2020 nM
GI50 [50]: 1790 nM
GI50 [51]: 1710 nM
GI50 [52]: 1450 nM
GI50 [53]: 2030 nM
GI50 [55]: 2450 nM
GI50 [56]: 1700 nM
GI50 [57]: 1560 nM
Compound: N=C(NO)NS(=O)(=O)c1cc(-c2nc(-c3ccccc3)no2)c(Cl)cc1SCc1ccccc1
TGI [1]: 5.3 µM
TGI [2]: 4.74 µM
TGI [3]: 3.74 µM
GI50 [4]: 2340 nM
TGI [4]: 9.03 µM
GI50 [5]: 1430 nM
TGI [5]: 5.88 µM
GI50 [6]: 1360 nM
TGI [6]: 2710 nM
GI50 [7]: 2230 nM
TGI [7]: 5.12 µM
GI50 [8]: 1990 nM
TGI [8]: 9.01 µM
TGI [9]: 4.8 µM
TGI [10]: 4.36 µM
TGI [11]: 16.2 µM
TGI [12]: 3.95 µM
TGI [13]: 2970 nM
TGI [14]: 3.39 µM
TGI [15]: 4.03 µM
TGI [16]: 3.32 µM
TGI [17]: 3.83 µM
TGI [18]: 3.49 µM
GI50 [19]: 1770 nM
TGI [19]: 3.55 µM
TGI [20]: 3.21 µM
GI50 [21]: 1740 nM
TGI [21]: 3.95 µM
GI50 [22]: 2050 nM
TGI [22]: 5.79 µM
GI50 [23]: 2720 nM
TGI [23]: 6.44 µM
GI50 [24]: 3.56 µM
TGI [24]: 18.7 µM
GI50 [25]: 1220 nM
TGI [25]: 3.94 µM
TGI [26]: 2840 nM
GI50 [27]: 1630 nM
TGI [27]: 4.09 µM
GI50 [28]: 1800 nM
TGI [28]: 7.42 µM
GI50 [29]: 2150 nM
TGI [29]: 4.39 µM
TGI [30]: 3.08 µM
TGI [31]: 4.03 µM
TGI [32]: 3.46 µM
TGI [33]: 2860 nM
GI50 [34]: 1680 nM
TGI [34]: 3.53 µM
GI50 [35]: 1840 nM
TGI [35]: 3.83 µM
GI50 [36]: 2380 nM
TGI [36]: 7.53 µM
TGI [37]: 3.12 µM
TGI [38]: 4.06 µM
TGI [39]: 5.31 µM
TGI [40]: 3.82 µM
GI50 [41]: 2060 nM
TGI [41]: 5.05 µM
TGI [42]: 4.55 µM
TGI [43]: 7.06 µM
GI50 [44]: 2570 nM
TGI [44]: 7.85 µM
TGI [45]: 3.9 µM
GI50 [46]: 1670 nM
TGI [46]: 3.65 µM
GI50 [47]: 1520 nM
TGI [47]: 2970 nM
GI50 [48]: 1530 nM
TGI [48]: 3.27 µM
GI50 [49]: 1400 nM
TGI [49]: 7.64 µM
TGI [50]: 3.88 µM
TGI [51]: 3.17 µM
TGI [52]: 2970 nM
TGI [53]: 5.24 µM
GI50 [54]: 2550 nM
TGI [54]: 6.36 µM
TGI [55]: 5.23 µM
TGI [56]: 3.48 µM
TGI [57]: 3.04 µM
